ChEMBL document CHEMBL3779815, “Synthesis of newer 1,2,3-triazole linked chalcone and flavone hybrid compounds and evaluation of their antimicrobial and cytotoxic activities” (Eur J Med Chem, 2016)
Values after ≈ are worked out from the molar mass of the structure shown.

What was measured:
Plasmodium falciparum = test: Antimalarial activity against erythrocytic stage of chloroquine sensitive Plasmodium falciparum 3D7 assessed as inhibition of parasitemia after 48 hrs by Giemsa staining based microscopic analysis; format: functional, organism-based; conditions: 3D7, 48 h
Procedure, shortened: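 Asynchronous culture on human O⁺ erythrocytes, 1-1.5% parasitemia, 4% hematocrit, RPMI-1640 with HEPES, NaHCO₃, glutamine, gentamycin, Albumax II; drug 0.10-100 μg/mL, 48 h, 37 °C, medium changed at 24 h; triplicate wells; Giemsa thin smears, about 4,000 erythrocytes counted at 1,000X; % parasitemia inhibition versus control gives IC50.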

Escherichia coli = test: Antibacterial activity against Escherichia coli ATCC 35218 after 18 to 24 hrs by micro-dilution method; format: functional
Klebsiella pneumoniae = test: Antibacterial activity against Klebsiella pneumoniae ATCC 27736 after 18 to 24 hrs by micro-dilution method; format: functional
Candida parapsilosis = test: Antifungal activity against Candida parapsilosis ATCC 22019 after 18 to 24 hrs by micro-dilution method; format: functional; conditions: Lodderomyces parapsilosis
Procedure, shortened: (§1)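 Microdilution MIC run as the antibacterial protocol but on Sabouraud dextrose […] pH 7.3±0.2; compounds 100 to 0.78 μg/mL in twofold steps; saline-prepared inocula 1-2 × 10⁷ cfu/mL, 0.01 mL added; 37 °C aerobic, 18-24 h; MIC read as lowest concentration without visible growth or turbidity; fluconazole reference.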

Candida albicans [1] = test: Antifungal activity against Candida albicans clinical isolate after 18 to 24 hrs by micro-dilution method; format: functional; procedure, shortened: as §1
Shigella boydii = test: Antibacterial activity against Shigella boydii clinical isolate after 18 to 24 hrs by micro-dilution method; format: functional
Aspergillus niger = test: Antifungal activity against Aspergillus niger clinical isolate after 18 to 24 hrs by micro-dilution method; format: functional; procedure, shortened: as §1
Candida albicans [2] = test: Antifungal activity against Candida albicans ATCC 90028 after 18 to 24 hrs by micro-dilution method; format: functional; procedure, shortened: as §1
Enterococcus faecalis = test: Antibacterial activity against Enterococcus faecalis ATCC 29212 after 18 to 24 hrs by micro-dilution assay; format: functional
Cryptococcus neoformans = test: Antifungal activity against Cryptococcus neoformans clinical isolate after 18 to 24 hrs by micro-dilution method; format: functional; procedure, shortened: as §1
Staphylococcus aureus = test: Antibacterial activity against Staphylococcus aureus […] after 18 to 24 hrs by micro-dilution method; format: functional
Candida tropicalis = test: Antifungal activity against Candida tropicalis ATCC 750 after 18 to 24 hrs by micro-dilution method; format: functional; procedure, shortened: as §1
Pseudomonas aeruginosa = test: Antibacterial activity against Pseudomonas aeruginosa […] after 18 to 24 hrs by micro-dilution method; format: functional
Aspergillus fumigatus = test: Antifungal activity against Aspergillus fumigatus clinical isolate after 18 to 24 hrs by micro-dilution method; format: functional; procedure, shortened: as §1
[3] = Cytotoxicity against human HuH7 cells after 72 hrs by MTT assay; format: cell-based, Huh-7
Procedure, shortened: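 Huh-7 cells, 4 × 10³/well in DMEM with 10% FBS and penicillin-streptomycin-glutamine; eight 2-fold dilutions 100-0.78 μg/mL, 72 h; MTT added 2-4 h, then isopropanol/Triton X-100/HCl solubilization 2 h dark, RT; absorbance 570 nm; CC50 as mean of at least two experiments in duplicate.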

Arthrodermataceae = test: Antifungal activity against Dermatophyte clinical isolate after 18 to 24 hrs by micro-dilution method; format: functional; procedure, shortened: as §1

`COc1cc(O)c(C(=O)/C=C/c2ccc(OC)c(OCc3cn(-c4ccc(F)cc4Cl)nn3)c2)c(OC)c1` gave an IC50 (Plasmodium falciparum) of 4.92 µg/mL (≈ 9.11 µM), an MIC (Escherichia coli) of over 100 µg/mL and an MIC (Klebsiella pneumoniae) of over 100 µg/mL. It also gave an MIC (Candida parapsilosis) of over 100 µg/mL, an MIC (Candida albicans [1]) of over 100 µg/mL and an MIC (Shigella boydii) of over 100 µg/mL. For the same compound, the MIC (Aspergillus niger) was over 100 µg/mL, the MIC (Candida albicans [2]) was over 100 µg/mL and the MIC (Enterococcus faecalis) was over 100 µg/mL. It also gave an MIC (Cryptococcus neoformans) of over 100 µg/mL, an MIC (Staphylococcus aureus) of 100 µg/mL (≈ 185 µM) and an MIC (Candida tropicalis) of over 100 µg/mL. It also gave an MIC (Pseudomonas aeruginosa) of over 100 µg/mL, an MIC (Aspergillus fumigatus) of over 100 µg/mL and a CC50 at 72 h [3] of over 100 µg/mL. It also gave an MIC (Arthrodermataceae) of over 100 µg/mL.
Compound `COc1cc(O)c(C(=O)/C=C/c2ccc(OCc3cn(-c4ccc(Cl)cc4)nn3)c(OC)c2)c(OC)c1` has an IC50 (Plasmodium falciparum) of 5.08 µg/mL (≈ 9.73 µM), an MIC (Escherichia coli) of over 100 µg/mL and an MIC (Klebsiella pneumoniae) of over 100 µg/mL. It also gave an MIC (Candida parapsilosis) of 12.5 µg/mL (≈ 23.9 µM), an MIC (Candida albicans [1]) of 6.25 µg/mL (≈ 12 µM) and an MIC (Shigella boydii) of over 100 µg/mL. For the same compound, the MIC (Aspergillus niger) was 25 µg/mL (≈ 47.9 µM), the MIC (Candida albicans [2]) was 12.5 µg/mL (≈ 23.9 µM) and the MIC (Enterococcus faecalis) was over 100 µg/mL. For the same compound, the MIC (Cryptococcus neoformans) was 12.5 µg/mL (≈ 23.9 µM), the MIC (Staphylococcus aureus) was over 100 µg/mL and the MIC (Candida tropicalis) was 6.25 µg/mL (≈ 12 µM). For the same compound, the MIC (Pseudomonas aeruginosa) was over 100 µg/mL, the MIC (Aspergillus fumigatus) was 25 µg/mL (≈ 47.9 µM) and the CC50 at 72 h [3] was over 100 µg/mL. It also gave an MIC (Arthrodermataceae) of 12.5 µg/mL (≈ 23.9 µM).
For `COc1cc(O)c(C(=O)/C=C/c2ccc(OCc3cn(-c4ccc(F)cc4Cl)nn3)c(OC)c2)c(OC)c1`, the IC50 (Plasmodium falciparum) was 6.27 µg/mL (≈ 11.6 µM), the MIC (Escherichia coli) was 12.5 µg/mL (≈ 23.2 µM) and the MIC (Klebsiella pneumoniae) was 25 µg/mL (≈ 46.3 µM). The MIC (Candida parapsilosis) was over 100 µg/mL, the MIC (Candida albicans [1]) was over 100 µg/mL and the MIC (Shigella boydii) was 12.5 µg/mL (≈ 23.2 µM). It also gave an MIC (Aspergillus niger) of 100 µg/mL (≈ 185 µM), an MIC (Candida albicans [2]) of 50 µg/mL (≈ 92.6 µM) and an MIC (Enterococcus faecalis) of 6.25 µg/mL (≈ 11.6 µM). For the same compound, the MIC (Cryptococcus neoformans) was over 100 µg/mL, the MIC (Staphylococcus aureus) was 6.25 µg/mL (≈ 11.6 µM) and the MIC (Candida tropicalis) was 100 µg/mL (≈ 185 µM). The MIC (Pseudomonas aeruginosa) was 12.5 µg/mL (≈ 23.2 µM), the MIC (Aspergillus fumigatus) was over 100 µg/mL and the CC50 at 72 h [3] was over 100 µg/mL. It also gave an MIC (Arthrodermataceae) of 25 µg/mL (≈ 46.3 µM).
In the case of `COc1cc(O)c(C(=O)/C=C/c2ccc(OCc3cn(-c4ccc(F)cc4F)nn3)c(OC)c2)c(OC)c1`, the IC50 (Plasmodium falciparum) is reported as 3.58 µg/mL (≈ 6.84 µM), the MIC (Escherichia coli) is reported as 6.25 µg/mL (≈ 11.9 µM) and the MIC (Klebsiella pneumoniae) is reported as 12.5 µg/mL (≈ 23.9 µM). It also gave an MIC (Candida parapsilosis) of 25 µg/mL (≈ 47.8 µM), an MIC (Candida albicans [1]) of 50 µg/mL (≈ 95.5 µM) and an MIC (Shigella boydii) of 6.25 µg/mL (≈ 11.9 µM). It also gave an MIC (Aspergillus niger) of over 100 µg/mL, an MIC (Candida albicans [2]) of over 100 µg/mL and an MIC (Enterococcus faecalis) of 12.5 µg/mL (≈ 23.9 µM). The MIC (Cryptococcus neoformans) was 50 µg/mL (≈ 95.5 µM), the MIC (Staphylococcus aureus) was 12.5 µg/mL (≈ 23.9 µM) and the MIC (Candida tropicalis) was over 100 µg/mL. It also gave an MIC (Pseudomonas aeruginosa) of 12.5 µg/mL (≈ 23.9 µM), an MIC (Aspergillus fumigatus) of over 100 µg/mL and a CC50 at 72 h [3] of over 100 µg/mL. It also gave an MIC (Arthrodermataceae) of over 100 µg/mL.
With `COc1cc(O)c(C(=O)/C=C/c2ccc(OCc3cn(-c4ccccc4Cl)nn3)c(OC)c2)c(OC)c1` the IC50 (Plasmodium falciparum) was 6.78 µg/mL (≈ 13 µM), the MIC (Escherichia coli) was 6.25 µg/mL (≈ 12 µM) and the MIC (Klebsiella pneumoniae) was 25 µg/mL (≈ 47.9 µM). It also gave an MIC (Candida parapsilosis) of over 100 µg/mL, an MIC (Candida albicans [1]) of over 100 µg/mL and an MIC (Shigella boydii) of 6.25 µg/mL (≈ 12 µM). For the same compound, the MIC (Aspergillus niger) was over 100 µg/mL, the MIC (Candida albicans [2]) was over 100 µg/mL and the MIC (Enterococcus faecalis) was 6.25 µg/mL (≈ 12 µM). For the same compound, the MIC (Cryptococcus neoformans) was over 100 µg/mL, the MIC (Staphylococcus aureus) was 12.5 µg/mL (≈ 23.9 µM) and the MIC (Candida tropicalis) was over 100 µg/mL. The MIC (Pseudomonas aeruginosa) was 12.5 µg/mL (≈ 23.9 µM), the MIC (Aspergillus fumigatus) was over 100 µg/mL and the CC50 at 72 h [3] was over 100 µg/mL. The MIC (Arthrodermataceae) was over 100 µg/mL.
In the case of `COc1cc(O)c(C(=O)/C=C/c2ccc(OC)c(OCc3cn(-c4ccc(F)c(Cl)c4)nn3)c2)c(OC)c1`, the IC50 (Plasmodium falciparum) is reported as 7.52 µg/mL (≈ 13.9 µM), the MIC (Escherichia coli) is reported as 100 µg/mL (≈ 185 µM) and the MIC (Klebsiella pneumoniae) is reported as over 100 µg/mL. It also gave an MIC (Candida parapsilosis) of over 100 µg/mL, an MIC (Candida albicans [1]) of over 100 µg/mL and an MIC (Shigella boydii) of over 100 µg/mL. For the same compound, the MIC (Aspergillus niger) was over 100 µg/mL, the MIC (Candida albicans [2]) was over 100 µg/mL and the MIC (Enterococcus faecalis) was 100 µg/mL (≈ 185 µM). For the same compound, the MIC (Cryptococcus neoformans) was 100 µg/mL (≈ 185 µM), the MIC (Staphylococcus aureus) was over 100 µg/mL and the MIC (Candida tropicalis) was 100 µg/mL (≈ 185 µM). The MIC (Pseudomonas aeruginosa) was over 100 µg/mL, the MIC (Aspergillus fumigatus) was over 100 µg/mL and the CC50 at 72 h [3] was over 100 µg/mL. It also gave an MIC (Arthrodermataceae) of over 100 µg/mL.
Compound `COc1cc(O)c(C(=O)/C=C/c2ccc(OCc3cn(-c4ccc(F)c(Cl)c4)nn3)c(OC)c2)c(OC)c1` has an IC50 (Plasmodium falciparum) of 2.74 µg/mL (≈ 5.07 µM), an MIC (Escherichia coli) of 50 µg/mL (≈ 92.6 µM) and an MIC (Klebsiella pneumoniae) of over 100 µg/mL. It also gave an MIC (Candida parapsilosis) of over 100 µg/mL, an MIC (Candida albicans [1]) of over 100 µg/mL and an MIC (Shigella boydii) of 25 µg/mL (≈ 46.3 µM). It also gave an MIC (Aspergillus niger) of 100 µg/mL (≈ 185 µM), an MIC (Candida albicans [2]) of over 100 µg/mL and an MIC (Enterococcus faecalis) of 50 µg/mL (≈ 92.6 µM). It also gave an MIC (Cryptococcus neoformans) of over 100 µg/mL, an MIC (Staphylococcus aureus) of over 100 µg/mL and an MIC (Candida tropicalis) of over 100 µg/mL. It also gave an MIC (Pseudomonas aeruginosa) of 100 µg/mL (≈ 185 µM), an MIC (Aspergillus fumigatus) of over 100 µg/mL and a CC50 at 72 h [3] of over 100 µg/mL. For the same compound, the MIC (Arthrodermataceae) was over 100 µg/mL.
Compound `C[C@@H]1CC[C@H]2[C@@H](C)C(=O)O[C@@H]3O[C@@]4(C)CC[C@@H]1[C@]32OO4` [ARTEMISININ] has an IC50 (Plasmodium falciparum) of 0.00112 µg/mL (≈ 0.00396 µM) and a CC50 at 72 h [3] of over 100 µg/mL.
`OC(Cn1cncn1)(Cn1cncn1)c1ccc(F)cc1F` [FLUCONAZOLE] gave an MIC (Candida parapsilosis) of 0.5 µg/mL (≈ 1.63 µM), an MIC (Candida albicans [1]) of 0.5 µg/mL (≈ 1.63 µM) and an MIC (Aspergillus niger) of 2 µg/mL (≈ 6.53 µM). The MIC (Candida albicans [2]) was 0.5 µg/mL (≈ 1.63 µM), the MIC (Cryptococcus neoformans) was 2 µg/mL (≈ 6.53 µM) and the MIC (Candida tropicalis) was 0.5 µg/mL (≈ 1.63 µM). It also gave an MIC (Aspergillus fumigatus) of 2 µg/mL (≈ 6.53 µM) and an MIC (Arthrodermataceae) of 4 µg/mL (≈ 13.1 µM).
